The target in assay [1] is T1, Prostaglandin D2 receptor 2 (Homo sapiens) (UniProt Q9Y5Y4).
T1 sequence (whole entry): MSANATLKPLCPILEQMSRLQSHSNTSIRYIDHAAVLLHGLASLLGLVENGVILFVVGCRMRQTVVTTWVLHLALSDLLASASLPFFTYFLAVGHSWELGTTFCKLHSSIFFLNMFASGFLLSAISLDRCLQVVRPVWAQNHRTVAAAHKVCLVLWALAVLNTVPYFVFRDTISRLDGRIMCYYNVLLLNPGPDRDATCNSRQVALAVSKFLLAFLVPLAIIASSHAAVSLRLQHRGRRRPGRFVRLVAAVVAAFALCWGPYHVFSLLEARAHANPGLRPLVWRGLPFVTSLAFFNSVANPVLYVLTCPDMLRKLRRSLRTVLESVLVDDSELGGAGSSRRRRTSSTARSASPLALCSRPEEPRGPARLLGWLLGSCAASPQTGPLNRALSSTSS
The experiment in a line: Antagonist activity at human CRTH2 receptor expressed in HEK285-7 cells assessed as inhibition of beta arrestin translocation by bioluminescence resonance energy transfer assay relative to control. It is filed as functional, cell-based. In a few lines: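 Same BRET2 β-arrestin2 translocation format in CRTH2-transfected HEK385-7 cells: 5 min antagonist preincubation, then PGD₂ at about 75–80% of maximal agonist efficacy for 5 min, DeepBlueC coelenterazine, 515/400 nm ratio. Value is antagonist efficacy expressed as percent.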

The target of assay [2] is T2, Prostaglandin D2 receptor 2 (Homo sapiens, UniProt Q9Y5Y4).
T2 sequence (Q9Y5Y4 whole entry): T1 sequence (whole entry)
In words: Displacement of[3H]PGD2 from human CRTH2 receptor expressed in african green monkey COS7 cells. Type of assay: cell-based, COS-7. The method in brief:
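Equilibrium competition binding against [³H]PGD₂ on stably transfected COS7 cells expressing human CRTH2. Nonspecific binding defined with […] unlabelled PGD₂. IC50 reported.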

For assay [3], the target named is T2, Prostaglandin D2 receptor 2. The experiment in a line: Antagonist activity at human CRTH2 receptor expressed in HEK285-7 cells assessed as inhibition of beta arrestin translocation by bioluminescence resonance energy transfer assay. It is filed as functional, cell-based. The method in brief: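 BRET2 readout in HEK385-7 cells transfected with CRTH2 (GFP2-β-arrestin2 acceptor, receptor-Rluc donor). Cells preincubated with antagonist 5 min with shaking, then PGD₂ added at a level eliciting about 75–80% of maximal agonist response, 5 min more. DeepBlueC coelenterazine injected; emission read 5 s later at 400 and 515 nm; signal = 515/400 ratio. IC50 derived.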

pIC50: −log10 of the molar value. Bounds are passed on as bounds.

`Cc1ccc(-c2nc(-c3ccc(Cl)cc3)sc2CC(=O)O)c(C)c1`: the Efficacy in assay [1] was above 70%. In assay [2], this compound gave a pIC50 of 6.00.
On to `O=C(O)Cc1sc(Cc2ccccc2)nc1-c1ccc(F)cc1`, for which the Efficacy in assay [1] came out at 30%. Moreover, the pIC50 is 6.85 in assay [2] and 6.74 in assay [3].
`COc1ccc(Cc2nc(-c3ccccc3)c(CC(=O)O)s2)cc1OC`: the Efficacy in assay [1] is above 70%. Besides, the pIC50 in assay [2] was 6.48; in assay [3], 5.42.
Regarding `O=C(O)Cc1sc(Cc2ccccc2Br)nc1-c1ccc(F)cc1`, in assay [1], the Efficacy is above 70%. Besides, the pIC50 in assay [2] was 6.15; in assay [3], below 4.00.
Turning to `O=C(O)Cc1sc(Nc2ccccc2)nc1-c1ccc(-c2ccccc2)cc1`, in assay [1], the Efficacy is above 70%. The results for the negative-log IC50 (pIC50) in assay [2] and in assay [3] were 6.18 and 5.92, respectively.
As for `N#Cc1ccc(-c2ccccc2Cc2nc(-c3ccc(F)cc3)c(CC(=O)O)s2)cc1`, the Efficacy in assay [1] was 30%. The pIC50 in assay [2] was 6.77; in assay [3], 6.72.
`COc1ccccc1Nc1nc(-c2ccc(Oc3ccccc3)cc2)c(CC(=O)O)s1`: the Efficacy in assay [1] is above 70%. Besides, the pIC50 in assay [2] was 7.31; in assay [3], 6.32.
On to `O=C(O)Cc1sc(Cc2ccccc2-c2ccccc2)nc1-c1ccc(Cl)cc1`, for which the Efficacy in assay [1] was above 70%. The pIC50 in assay [2] was 7.39; in assay [3], 6.29.
As for `O=C(O)Cc1sc(Cc2ccccc2)nc1-c1ccc(Cl)cc1`, the Efficacy in assay [1] was above 70%. Further, the results for the pIC50 in assay [2] and in assay [3] were 6.74 and 5.39, respectively.
With `COc1ccccc1-c1ccccc1Cc1nc(-c2ccc(F)cc2)c(CC(=O)O)s1`, the Efficacy in assay [1] was above 70%. The pIC50 is 6.77 in assay [2] and below 4.00 in assay [3].
In the same order, the values of `O=C(O)Cc1sc(Cc2ccccc2-c2ccccc2)nc1-c1ccc(F)cc1` are above 70%, 7.62 and 6.43.
Regarding `COc1ccc(-c2nc(Nc3ccccc3)sc2CC(=O)O)cc1`, the Efficacy in assay [1] is above 70%. Besides, the pIC50 is 5.72 in assay [2] and 5.62 in assay [3].
In the same order, the values of `N#Cc1cccc(-c2ccccc2Cc2nc(-c3ccc(F)cc3)c(CC(=O)O)s2)c1` are above 70%, 6.47 and below 4.00.
In the case of `O=C(O)Cc1sc(-c2ccc(Oc3ccccc3)cc2)nc1-c1ccc(Cl)cc1`, the Efficacy in assay [1] was above 70%. The pIC50 was 7.03 in assay [2] and 5.89 in assay [3].
In the same order, the values of `CCc1ccc(-c2nc(-c3ccccc3)sc2CC(=O)O)cc1` are 50%, 5.89 and 6.46.
As to `O=C(O)Cc1sc(-c2ccc(Cl)cc2)nc1-c1ccccc1`, the Efficacy in assay [1] was above 70%. Also, the values for the pIC50 in assay [2] and in assay [3] were 6.00 and 5.80, respectively.
With `COc1ccc(-c2ccccc2Cc2nc(-c3ccc(F)cc3)c(CC(=O)O)s2)cc1`, the Efficacy in assay [1] is above 70%. Besides, the pIC50 in assay [2] is 7.14; in assay [3], 6.57.
As for `O=C(O)Cc1sc(-c2ccccc2)nc1-c1ccc(F)cc1`, the Efficacy in assay [1] was above 70%. For the same compound, the pIC50 is 6.07 in assay [2] and 5.46 in assay [3].
In the same order, the values of `COc1cccc(-c2ccccc2Cc2nc(-c3ccc(F)cc3)c(CC(=O)O)s2)c1` are above 70%, 7.40 and 6.41.
In the case of `COc1ccccc1Nc1nc(-c2ccc(Cl)cc2)c(CC(=O)O)s1`, the Efficacy in assay [1] is above 70%. In addition, the pIC50 is 6.35 in assay [2] and 6.14 in assay [3].
For `O=C(O)Cc1sc(Nc2ccccc2)nc1-c1ccccc1` the same measures were above 70%, 6.46 and 5.82.
In the case of `COc1ccc(-c2nc(-c3ccc(OC)cc3)c(CC(=O)O)s2)cc1`, the Efficacy in assay [1] is above 70%. The compound also gave a pIC50 in assay [2] of 5.39.
In the case of `O=C(O)Cc1sc(-c2ccc(Oc3ccccc3)cc2)nc1-c1ccccc1`, the Efficacy in assay [1] is above 70%. The pIC50 is 6.80 in assay [2] and 6.18 in assay [3].
`O=C(O)Cc1sc(Cc2ccc(Cl)cc2)nc1-c1ccc(Oc2ccccc2)cc1`: the Efficacy in assay [1] was above 70%. Besides, the pIC50 is 8.43 in assay [2] and 7.18 in assay [3].
Take `O=C(O)Cc1sc(-c2ccccc2)nc1-c1ccccc1`: in assay [1], the Efficacy was above 70%. The values for the pIC50 in assay [2] and in assay [3] were 6.06 and 5.60, respectively.
In the case of `Cc1ccc(Cc2nc(-c3ccccc3)c(CC(=O)O)s2)cc1`, the Efficacy in assay [1] was above 70%. Moreover, the pIC50 was 6.60 in assay [2] and 5.74 in assay [3].
For the compound `COc1ccc(-c2nc(-c3ccc(Oc4ccccc4)cc3)sc2CC(=O)O)cc1`, in assay [1], the Efficacy was above 70%. In addition, the pIC50 was 6.33 in assay [2] and 5.80 in assay [3].
In the same order, the values of `O=C(O)Cc1sc(Cc2ccccc2Oc2ccccc2)nc1-c1ccc(Cl)cc1` are above 70%, 6.80 and below 4.00.
Take `COc1ccccc1Nc1nc(-c2ccc(F)cc2)c(CC(=O)O)s1`: the Efficacy in assay [1] was above 70%. Besides, the pIC50 is 5.82 in assay [2] and 5.68 in assay [3].
Take `CC(C)c1ccc(Nc2nc(-c3ccc(Cl)cc3)c(CC(=O)O)s2)cc1`: in assay [1], the Efficacy is above 70%. The pIC50 in assay [2] was 5.92; in assay [3] it was 4.80.
Consider `O=C(O)Cc1sc(Nc2ccccc2)nc1-c1ccc(Oc2ccccc2)cc1`, for which the Efficacy in assay [1] was above 70%. In addition, the values for the pIC50 in assay [2] and in assay [3] were 7.08 and 6.46, respectively.
Take `COc1ccc(-c2nc(Cc3ccc(Cl)cc3)sc2CC(=O)O)cc1`: in assay [1], the Efficacy is above 70%. In addition, the pIC50 in assay [2] was 6.44; in assay [3] it was 6.07.
As for `COc1ccc(-c2nc(-c3ccc(Br)cc3)c(CC(=O)O)s2)cc1`, the Efficacy in assay [1] was above 70%. In addition, the pIC50 in assay [2] was 6.41.
Consider `O=C(O)Cc1sc(Nc2ccc(C(F)(F)F)cc2)nc1-c1ccc(Cl)cc1`, for which the Efficacy in assay [1] is above 70%. Moreover, the pIC50 is 6.15 in assay [2] and 5.96 in assay [3].
In the case of `O=C(O)Cc1sc(Nc2ccccc2)nc1-c1ccc(F)cc1`, in assay [1], the Efficacy is above 70%. In addition, the pIC50 was 6.19 in assay [2] and 5.89 in assay [3].
For `O=C(O)Cc1sc(Cc2ccc(Cl)cc2)nc1-c1ccccc1`, the Efficacy in assay [1] was above 70%. For the same compound, the pIC50 in assay [2] is 7.06; in assay [3], 6.24.
For `O=C(O)Cc1sc(Nc2ccccc2Cl)nc1-c1ccc(Oc2ccccc2)cc1`, the Efficacy in assay [1] is above 70%. The negative-log IC50 (pIC50) in assay [2] was 6.89; in assay [3], below 4.00.
For `COc1ccc(-c2nc(-c3ccccc3)c(CC(=O)O)s2)cc1`, the Efficacy in assay [1] was above 70%. The pIC50 in assay [2] is 6.09; in assay [3], 5.77.
`O=C(O)Cc1sc(Nc2ccccc2)nc1-c1ccc(Cl)cc1`: the Efficacy in assay [1] was above 70%. Moreover, the pIC50 in assay [2] was 7.00; in assay [3] it was 5.89.
Take `O=C(O)Cc1sc(Nc2ccc(Cl)cc2)nc1-c1ccc(F)cc1`: in assay [1], the Efficacy is above 70%. Further, the pIC50 is 6.02 in assay [2] and 5.72 in assay [3].
As to `O=C(O)Cc1sc(Nc2ccc(F)cc2)nc1-c1ccc(Oc2ccccc2)cc1`, the Efficacy in assay [1] was above 70%. In addition, the pIC50 in assay [2] is 7.05; in assay [3], 6.27.
For `O=C(O)Cc1sc(Nc2ccc(Cl)cc2)nc1-c1ccc(-c2ccccc2)cc1` the same measures were 20%, 6.03 and 5.42.
On to `CCc1ccc(-c2nc(-c3ccccc3OC)sc2CC(=O)O)cc1`, for which the Efficacy in assay [1] is above 70%. The compound further showed a negative logarithm of the IC50 (pIC50) in assay [2] of 5.85.
Take `CN(C)c1ccc(-c2nc(-c3ccc(Br)cc3)c(CC(=O)O)s2)cc1`: the Efficacy in assay [1] was above 70%. Besides, the pIC50 in assay [2] was 6.34.
In the case of `O=C(O)Cc1sc(Cc2ccccc2-c2ccc3c(c2)OCO3)nc1-c1ccc(F)cc1`, the Efficacy in assay [1] was above 70%. In addition, the results for the pIC50 in assay [2] and in assay [3] were 7.62 and 5.82, respectively.
Regarding `O=C(O)Cc1sc(Cc2ccc3ccccc3c2)nc1-c1ccc(Cl)cc1`, in assay [1], the Efficacy was above 70%. Further, the pIC50 was 7.39 in assay [2] and 6.24 in assay [3].
On to `COc1ccc(Nc2nc(-c3ccccc3)c(CC(=O)O)s2)cc1`, for which the Efficacy in assay [1] is above 70%. Moreover, the values for the pIC50 in assay [2] and in assay [3] were 6.03 and 5.82, respectively.
Take `O=C(O)Cc1sc(Cc2ccc(Cl)cc2)nc1-c1ccc(Cl)cc1`: the Efficacy in assay [1] was above 70%. Besides, the pIC50 in assay [2] was 7.30; in assay [3] it was 6.66.
For the compound `COc1ccc(-c2nc(-c3ccc(Cl)cc3)sc2CC(=O)O)cc1`, in assay [1], the Efficacy was above 70%. For the same compound, the pIC50 in assay [2] is 6.68.
As to `COc1ccccc1-c1nc(-c2ccc(Br)cc2)c(CC(=O)O)s1`, in assay [1], the Efficacy is above 70%. In addition, the pIC50 in assay [2] was 6.46.

Broadly, the pIC50 is the IC50 on a negative log10 scale, so that one unit is a factor of ten.

The record behind these values is ChEMBL document CHEMBL1158515, “Novel selective thiazoleacetic acids as CRTH2 antagonists developed from in silico derived hits. Part 1” (Bioorg Med Chem Lett, 2010).
